The target in assay [1] is Prothrombin (Homo sapiens) (UniProt P00734). The experiment in a line: Ratio of inactivation to apparent binding constant against thrombin. In short, it runs like this:
(§1)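 Thrombin (0.1 μM) preincubated with 300 μM inhibitor at pH 7.5, 25 °C. Timed aliquots assayed for residual activity with S-2238. Pseudo-first-order kobs from semilog plot of remaining activity vs time.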

The target in assay [2] is T1, Serine protease 1 (Bos taurus) (UniProt P00760).
T1 sequence (whole entry): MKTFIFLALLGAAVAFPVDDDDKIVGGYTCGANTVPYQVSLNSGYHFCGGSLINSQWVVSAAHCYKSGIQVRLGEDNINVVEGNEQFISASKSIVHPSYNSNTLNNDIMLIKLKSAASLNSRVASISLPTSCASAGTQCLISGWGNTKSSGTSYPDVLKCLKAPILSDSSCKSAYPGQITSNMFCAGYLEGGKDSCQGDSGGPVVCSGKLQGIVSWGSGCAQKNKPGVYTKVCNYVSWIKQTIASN
The experiment in a line: Ratio of inactivation to apparent binding constant against bovine trypsin;NI=no inhibition.

Assay [3] has as its target T2, Urokinase-type plasminogen activator (Homo sapiens, UniProt P00749). The experiment in a line: Ratio of inactivation to apparent binding constant against human urokinase; NI=no inhibition.
Assay [4] concerns the target Tissue-type plasminogen activator (Homo sapiens) (UniProt P00750). The experiment in a line: Ratio of inactivation to apparent binding constant against tissue plasminogen activator (t-PA). The gist of the method:
(§2)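 t-PA (0.75 μM) preincubated with inhibitor 0.37-1 mM at pH 7.5, 25 °C. Aliquots assayed periodically for remaining amidolytic activity with p-nitroanilide substrate. kobs from semilogarithmic plots.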

The target in assay [5] is Plasminogen (Homo sapiens) (UniProt P00747). Kind of assay: Ratio of inactivation to apparent binding constant against plasmin. The gist of the method: (§3)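 Plasmin (1 μM; 0.7 μM in one series) preincubated with inhibitor 34-560 μM at pH 7.5, 25 °C. Aliquots assayed for residual activity on S-2251. kobs from semilog plots; kinact/KI from Kitz-Wilson analysis or as kobs/[I].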
Plasminogen (Homo sapiens), sequence (P00747 97-580 limits assumed): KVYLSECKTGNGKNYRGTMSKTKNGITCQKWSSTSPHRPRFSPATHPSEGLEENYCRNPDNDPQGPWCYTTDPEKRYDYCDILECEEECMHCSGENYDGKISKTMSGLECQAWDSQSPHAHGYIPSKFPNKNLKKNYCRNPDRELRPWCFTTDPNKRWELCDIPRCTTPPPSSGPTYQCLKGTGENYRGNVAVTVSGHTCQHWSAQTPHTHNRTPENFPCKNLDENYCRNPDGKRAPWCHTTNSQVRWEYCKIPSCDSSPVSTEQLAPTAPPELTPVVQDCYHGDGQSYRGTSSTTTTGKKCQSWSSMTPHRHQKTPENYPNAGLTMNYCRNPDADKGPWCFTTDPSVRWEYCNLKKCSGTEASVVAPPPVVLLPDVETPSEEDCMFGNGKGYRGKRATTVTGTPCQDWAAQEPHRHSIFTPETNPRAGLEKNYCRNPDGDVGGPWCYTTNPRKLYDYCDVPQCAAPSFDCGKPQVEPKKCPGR
Plasminogen (Homo sapiens), sequence (P00747 581-810 limits assumed): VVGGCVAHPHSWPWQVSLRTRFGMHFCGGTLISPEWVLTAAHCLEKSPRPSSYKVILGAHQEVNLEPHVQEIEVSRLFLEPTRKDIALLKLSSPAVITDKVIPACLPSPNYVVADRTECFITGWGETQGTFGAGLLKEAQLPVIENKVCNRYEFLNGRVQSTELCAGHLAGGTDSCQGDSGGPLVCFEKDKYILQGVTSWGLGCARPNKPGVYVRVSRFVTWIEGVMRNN

Assay [6] addresses Prothrombin (Homo sapiens) (UniProt P00734). Kind of assay: Ratio of inactivation to apparent binding constant against thrombin;NI=no inhibition. The gist of the method:
as §1

Assay [7] addresses T1, Serine protease 1 (Bos taurus). Kind of assay: Inactivation constant determined against bovine trypsin. In short, it runs like this: (§4)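 Pseudo-first-order inactivation at pH 7.5, 25 °C, inhibitor in excess. Two methods. Preincubation: aliquots taken over time and assayed for residual activity, kobs from semilog plots. Progress curve: continuous A405 with chromogenic substrate present, vs blank with inhibitor and substrate (trypsin 0.5 μM, BAPNA 0.3 mM, 1.5% DMSO; urokinase 31 nM, S-2444). KI and kinact from double-reciprocal (Wilkinson) fits.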

For assay [8] the target is unchanged. The experiment in a line: Ratio of inactivation to apparent binding constant against bovine trypsin. The gist of the method: as §4
For assay [9], the target named is T3, Serine protease 1 (Bos taurus, UniProt P00760).
T3 sequence (P00760 whole entry): T1 sequence (whole entry)
Kind of assay: Apparent binding constant against bovine trypsin. The gist of the method:
as §4

In assay [10] the target is T2, Urokinase-type plasminogen activator. The experiment in a line: Apparent binding constant against Human urokinase. In short, it runs like this: as §4
Assay [11] shares this target. Kind of assay: Inactivation constant determined against urokinase. In short, it runs like this:
as §4

The target is the same in assay [12]. The experiment in a line: Ratio of inactivation to apparent binding constant against human urokinase. In short, it runs like this:
as §4

The target in assay [13] is Tissue-type plasminogen activator (Homo sapiens) (UniProt P00750). Kind of assay: Ratio of inactivation to apparent binding constant against tissue plasminogen activator (t-PA);NI=no inhibition. In short, it runs like this: as §2
Tissue-type plasminogen activator (Homo sapiens), sequence (P00750 36-562 limits assumed): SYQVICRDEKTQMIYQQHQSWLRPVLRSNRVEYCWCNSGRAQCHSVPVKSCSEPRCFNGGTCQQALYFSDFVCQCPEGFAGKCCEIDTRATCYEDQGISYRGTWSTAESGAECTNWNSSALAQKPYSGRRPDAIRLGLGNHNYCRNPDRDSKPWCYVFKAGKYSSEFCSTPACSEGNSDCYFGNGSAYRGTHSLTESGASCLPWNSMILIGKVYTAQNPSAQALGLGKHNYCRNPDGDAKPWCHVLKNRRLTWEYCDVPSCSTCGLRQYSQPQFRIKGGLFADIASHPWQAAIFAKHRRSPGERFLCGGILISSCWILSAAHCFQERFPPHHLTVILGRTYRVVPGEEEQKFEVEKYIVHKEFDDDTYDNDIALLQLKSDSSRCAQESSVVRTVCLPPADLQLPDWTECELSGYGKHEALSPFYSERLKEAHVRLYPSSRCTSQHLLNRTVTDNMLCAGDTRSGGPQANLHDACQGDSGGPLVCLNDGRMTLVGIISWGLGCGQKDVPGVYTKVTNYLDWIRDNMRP
Assay [14] deals with Trypsin (Sus scrofa) (UniProt P00761). The experiment in a line: Inactivation constant determined against porcine trypsin.
Trypsin (Sus scrofa), sequence (P00761 whole entry, looked up): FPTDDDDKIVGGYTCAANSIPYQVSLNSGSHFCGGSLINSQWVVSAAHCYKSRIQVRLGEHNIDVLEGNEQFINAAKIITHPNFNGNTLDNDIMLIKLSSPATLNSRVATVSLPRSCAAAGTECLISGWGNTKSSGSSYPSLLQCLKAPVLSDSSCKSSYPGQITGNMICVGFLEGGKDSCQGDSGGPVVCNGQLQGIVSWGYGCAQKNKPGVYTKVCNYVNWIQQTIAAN
For assay [15] the target is unchanged. The experiment in a line: Ratio of inactivation to apparent binding constant against porcine trypsin.
Assay [16] addresses Plasminogen (Homo sapiens) (UniProt P00747). Kind of assay: Ratio of inactivation to apparent binding constant against plasmin;NI=no inhibition. The gist of the method: as §3
Assay [17] has as its target T1, Serine protease 1 (Bos taurus). Kind of assay: Ratio of inactivation to apparent binding constant against bovine trypsin (obtained as k obs/[I] at low inhibitor concentration). In short, it runs like this: (§5)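 For weak inactivation, kinact/KI taken as kobs/[I] at low inhibitor concentration. Preincubation at pH 7.5, 25 °C: trypsin 4.5 μM or urokinase 55 μM with excess inhibitor. Aliquots diluted (or filtered at 4 °C) and assayed for residual activity on BAPNA or S-2444. kobs by least squares of semilog remaining activity vs time.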

Assay [18] concerns the target T2, Urokinase-type plasminogen activator. The experiment in a line: Ratio of inactivation to apparent binding constant against human urokinase (obtained as k obs/[I] at low inhibitor concentration). In short, it runs like this:
as §5

The target of assay [19] is T1, Serine protease 1 (Bos taurus).
For assay [20], the target named is T2, Urokinase-type plasminogen activator.

The source made the active and inactive calls. No cut-off for these calls is given here.

`N=C(N)NCCCC1NC(=O)CNC(=O)c2cc(CBr)ccc2NC1=O` (stereo unspecified): the Ratio entry in assay [1] was “No inactivation”; in assay [2], 5 M⁻¹ s⁻¹; in assay [3] it was 14 M⁻¹ s⁻¹; in [4], “No inactivation”; in assay [5] it was “No inactivation”.
For the compound `N=C(N)NCCCC1NC(=O)CNC(=O)c2cc(ccc2CBr)NC1=O` (stereo unspecified), the Ratio result in [6] and in [13] was “inactive” throughout. The K inact in assay [7] was 0.031 s⁻¹; in assay [11] it was 0.017 s⁻¹; in assay [14] it was 0.041 s⁻¹. Also, the Ratio in assay [8] worked out at 560 M⁻¹ s⁻¹; in assay [12], 185 M⁻¹ s⁻¹; in assay [5], 2 M⁻¹ s⁻¹; in assay [15], 2050 M⁻¹ s⁻¹. In addition, the Ki in [9] is 55 µM; in assay [10], 92 µM.
In the case of `C[S+](C)Cc1ccc2cc1C(=O)NCC(=O)NC(CCCN=C(N)N)C(=O)N2` (stereo unspecified), the Ratio entry in [16], in assay [6] and in [13] was “inactive” throughout. Moreover, the Ratio is 1 M⁻¹ s⁻¹ in assay [8] and 341 M⁻¹ s⁻¹ in assay [12]. Also, the Ki in [10] stood at 41 µM. In addition, the K inact in assay [11] was 0.014 s⁻¹.
With `NCCCCC1NC(=O)CNC(=O)c2cc(ccc2CBr)NC1=O` (stereo unspecified), the Ratio result in [16], in [6] and in [13] was “inactive” each time. In assay [7], this compound returned a K inact of 0.02 s⁻¹. Besides, the Ratio in assay [8] worked out at 250 M⁻¹ s⁻¹. Besides, the Ki in assay [9] amounted to 80 µM.
On to `C[S+](Cc1ccc2cc1C(=O)NCC(=O)NC(CCCCN)C(=O)N2)c1ccccc1` (stereo unspecified), for which the Ratio entry in [6] and in assay [13] was “inactive” each time. In addition, the K inact in assay [7] came out at 0.0075 s⁻¹; in [11] it was 0.077 s⁻¹. Besides, the Ratio in [8] worked out at 860 M⁻¹ s⁻¹; in assay [12] it was 154 M⁻¹ s⁻¹; in [5] it was 75 M⁻¹ s⁻¹. In addition, the Ki worked out at 8.7 µM in assay [9] and 500 µM in assay [10].
Regarding `C[S+](Cc1ccc2c(c1)C(=O)NCC(=O)NC(CCCN=C(N)N)C(=O)N2)c1ccccc1` (stereo unspecified), the Ratio result in assay [16], in assay [6] and in [13] was “inactive” in each case. For the same compound, the Ratio in assay [17] came out at 50 M⁻¹ s⁻¹; in assay [18], 14 M⁻¹ s⁻¹.
As for `C[S+](C)Cc1ccc2cc1C(=O)NCC(=O)NC(CCCCN)C(=O)N2` (stereo unspecified), the Ratio result in assay [16], in assay [6], in [2] and in [13] was “inactive” throughout.
`C[S+](Cc1ccc2c(c1)C(=O)NCC(=O)NC(CCCCN)C(=O)N2)c1ccccc1` (stereo unspecified): the Ratio entry in [16], in assay [6], in assay [2] and in [13] was “inactive” each time. Besides, in assay [12], the Ratio is 25 M⁻¹ s⁻¹.
Consider `NCCCCC1NC(=O)CNC(=O)c2cc(CBr)ccc2NC1=O` (stereo unspecified), for which the Ratio result in assay [16], in [6], in [2], in assay [3] and in assay [13] was “inactive” each time.
With `C[S+](Cc1ccc2cc1C(=O)NCC(=O)NC(CCCN=C(N)N)C(=O)N2)c1ccccc1` (stereo unspecified), the Ratio came out at 12 M⁻¹ s⁻¹ in assay [6]; 916 M⁻¹ s⁻¹ in assay [8]; 2330 M⁻¹ s⁻¹ in assay [12]; 1 M⁻¹ s⁻¹ in [13]; 40 M⁻¹ s⁻¹ in assay [5]. For the same compound, the Ki in assay [9] was found to be 12 µM; in assay [10], 9 µM. Also, the kinact (as a rule, the maximal first-order rate at which the target is inactivated) in assay [19] was 0.011 s⁻¹; in assay [20], 0.021 s⁻¹.
